Bioassay records deposited in PubChem BioAssay by Sanford-Burnham Center for Chemical Genomics.
hIAP activ: increases human intestinal alkaline phosphatase activity. P09923. purified human IAP, CDP-Star luminescence, 30 min; stronger effect = higher value; 1 = vehicle-only enzyme, 0 = enzyme-free background. activation factor at 10 µM. 0.16% of 330,000 active. AID 2524;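 active means activation factor of the enzyme at least 2-fold when tested at 20 µM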
Target sequence (P09923 whole entry, looked up): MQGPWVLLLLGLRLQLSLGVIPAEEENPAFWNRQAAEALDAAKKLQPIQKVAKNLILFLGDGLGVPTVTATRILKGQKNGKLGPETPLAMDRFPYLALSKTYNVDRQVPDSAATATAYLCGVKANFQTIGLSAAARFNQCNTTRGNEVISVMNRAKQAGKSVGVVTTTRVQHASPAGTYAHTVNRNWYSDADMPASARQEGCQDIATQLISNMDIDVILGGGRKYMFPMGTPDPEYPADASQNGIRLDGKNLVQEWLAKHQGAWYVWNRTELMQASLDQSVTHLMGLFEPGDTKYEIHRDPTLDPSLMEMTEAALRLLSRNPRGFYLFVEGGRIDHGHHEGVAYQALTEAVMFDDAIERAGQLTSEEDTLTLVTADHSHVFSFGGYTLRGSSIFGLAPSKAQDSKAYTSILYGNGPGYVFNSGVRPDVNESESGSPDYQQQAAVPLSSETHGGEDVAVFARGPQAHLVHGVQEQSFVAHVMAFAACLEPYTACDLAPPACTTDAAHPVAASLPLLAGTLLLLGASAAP
mIAP activ: mouse IAP activation; muIAP, CDP-Star luminescence, 30 min; stronger effect = higher value; 1 = vehicle-only enzyme signal, 0 = enzyme-free wells; activation factor at 10 µM; 0.24% of 330,000 active; AID 2805;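 active means activation factor of at least 2 at 20 µM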
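Assay system: mouse IAP enzyme / Compound: DMSO-dissolved test compounds / Timing: 30 min, room temperature / Measured by: luminescence from enzymatic CDP-Star hydrolysis / Control set: DMSO-only wells, enzyme-free buffer wells as negative control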
bIAP inhibitor: blocks bovine intestinal alkaline phosphatase activity | 190,000 tested, under 10 active | inhibition, % at 20 µM | purified bovine IAP, CDP-star luminescence, 30 min;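 active means over 50% inhibition of intestinal alkaline phosphatase at 20 µM in the single-dose screen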
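Incubation: 30 min reaction at room temperature / Material: purified bovine intestinal alkaline phosphatase (IAP) enzyme / Input: enzyme at 1/65,000,000 dilution / Dosing: 20 µM single dose / Signal: CDP-star luminescence signal / Reagent: CDP-star chemiluminescent phosphatase substrate, 30 µM final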
mIAP inh: blocks mouse intestinal alkaline phosphatase | purified mouse IAP, CDP-Star luminescence, 30 min | inhibition, % at 10 µM | 0.2% of 330,000 active;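 active means inhibition of at least 40% at 10 µM in the primary screen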;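 further: plate controls were DMSO with enzyme for no effect and no enzyme wells for full effect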
bIAP act: increases bovine intestinal alkaline phosphatase activity. purified bovine IAP, CDP-star luminescence, 30 min; stronger effect = higher value; fold of DMSO-control signal, blank-subtracted. activation factor at 20 µM. 0.17% of 200,000 active;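 active means activation factor of 2 or more at 20 µM, a signal rise over negative controls twice the positive control's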
hIAP inh: human IAP inhibition. P09923. purified IAP, CDP-Star luminescence, 30 min. inhibition, % at 10 µM. 0.12% of 330,000 active;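 active means inhibition reaching a set limit with compound at 10 µM in the primary screen, cut at about 35% in these data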;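 further: plate controls were DMSO wells with enzyme for no effect and no-enzyme buffer wells for full effect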
* hit, by the source's call; i = inactive; . = no result shown. Shown are actives, neighbours in structure and some others; about 0.79% of the full set was active somewhere.

SMILES | hIAP activ | mIAP activ | bIAP inhibitor | mIAP inh | bIAP act | hIAP inh
Cc1ccc(N(C(=O)c2csnn2)C(C(=O)NC2CCCCC2)c2cccnc2)c(C)c1 (stereo unspecified) | 0.93 | 0.98 | . | 2 | . | 8
Cc1cccc(-n2ncc3c(NCc4ccco4)ncnc32)c1 | 1 | 1.1 | 8 | -12 | 0.9 | -2
Fc1ccc(-c2n[nH]c(=S)n2/N=C/c2c[nH]c3ccccc23)cc1 | 1.3 | 1.2 | -113 | -16 | 2.1* | -28
COc1cc(/C=C2\N=C3CCCCCN3C2=O)ccc1O | 1.1 | 0.76 | . | 24 | 0.3 | -7
CCOc1ccc(NC(=O)CCC(=O)NNC(=O)COc2ccc(C)cc2Br)cc1 | 2 | 0.51 | . | 49* | . | -96
Cc1ccc(Cl)cc1NC(=S)NCCCSC1CCCCC1 | 1 | 3.1* | . | -211 | 0.4 | -4
c1ccc(CNc2c3c(nc4ncnn24)CCCC3)nc1 | 0.84 | 0.94 | -378 | 6 | 4.8* | 16
COc1ccc([C@H]2CC(=O)c3c(O)cc(O)cc3O2)cc1O | 1.1 | 0.92 | . | 8 | . | -8
CCN(CC)c1ccc2cc(-c3nc4ccccc4n3C)c(=O)oc2c1 | . | . | -158 | . | 2.6* | .
N#CCc1ccc(NC(=O)Nc2cccc3ccccc23)cc1 | 1.3 | 2.1* | . | -110 | . | -27
CCn1ccnc1CNCc1cn(-c2cc(C)ccc2C)nc1-c1ccccc1 | 1.2 | 1.3 | -170 | -34 | 2.7* | -18
O=C(CCNC(=O)c1ccccc1)Nc1ccc(Cl)c(S(=O)(=O)N2CCCCC2)c1 | 1 | 1.1 | . | -6 | . | -1
Cc1cc(OCCCCCn2ccnc2)cc(C)c1Cl | 1.5 | 1.1 | i | -11 | 68* | -53
CC(C)Cn1c(N)c(C(=O)COC(=O)c2nccnc2N)c(=O)n(C)c1=O | 1.1 | 0.52 | . | 48* | . | -14
Cc1ccsc1C(=O)Nc1ccc2c(c1)OCCO2 | 0.94 | 1 | -110 | -4 | 2.1* | 6
Cc1cc(C)cc(OCC(=O)Nc2ccccc2N2CCCCC2)c1 | 0.97 | 0.92 | 0 | 8 | 1 | 3
O=C(Cc1ccc(Br)cc1)N1CCN(C(=O)c2ccccc2)CC1 | 0.97 | 0.95 | . | 5 | . | 3
CC1(C)Oc2ccc3ccc(=O)oc3c2/C(=C/N)C1=O | 1.2 | 0.93 | 3 | 7 | 1 | -23
FC(F)Sc1ccc(NC(=S)NCC2CCCCC2)cc1 | 0.91 | 3.3* | . | -228 | 0.3 | 9
CC1(C)Oc2ccc3ccc(=O)oc3c2/C(=C/Nc2ccccc2)C1=O | 0.96 | 0.59 | 16 | 41* | 0.8 | 4
CCCCCCCCCCCCCCCCn1cc[n+](CC(C)=O)c1 | . | . | -417 | . | 5.2* | .
COc1cc(/C=C(\C#N)C(=O)N2CCOCC2)cc(Br)c1O | 1.2 | 0.97 | -2 | 3 | 1 | -16
Cc1cccc(NS(=O)(=O)c2cnc[nH]2)c1 | 1.2 | 0.94 | -96 | 6 | 2* | -23
C=CCn1c2ccccc2c2nnc(SCCCn3c(=O)[nH]c4ccccc43)nc21 | . | . | -99 | . | 2* | .
CC(=O)c1ccc(S(=O)(=O)N2CCC(NC(=O)Nc3cccc(F)c3)CC2)cc1 | 1.2 | 1.2 | -13 | -21 | 1.1 | -21
SMILES | hIAP activ | mIAP activ | bIAP inhibitor | mIAP inh | bIAP act | hIAP inh
COc1ccc(C2CC(c3ccccc3)=NN2c2ccc(C(N)=O)cc2)cc1 (stereo unspecified) | 1.1 | 2.8* | . | -183 | . | -6
COc1ccc(CCNC(=S)NCc2ccc(Cl)c(Cl)c2)cc1OC | 1.2 | 2* | -6 | -104 | 1.1 | -17
COc1ccc(S(=O)(=O)N2CCC(C(=O)Nc3cccc(Cl)c3)CC2)cc1OC | 1.1 | 2.8* | 1 | -176 | 1 | -11
O=C(NCc1ccccc1)NCC12CC3CC(CC(C3)C1)C2 | 1.2 | 2.1* | -1 | -111 | 1 | -21
CCCCCCCCC(=O)NC(NC(=S)N1CCOCC1)C(Cl)(Cl)Cl (stereo unspecified) | 1.7 | 3.4* | 5 | -236 | 1 | -73
CC(C)N1C(=S)SC(C)(C)C1NO (stereo unspecified) | 0.91 | 1 | -112 | -2 | 2.1* | 9
O=S1(=O)CCN(Cc2cccc(C(F)(F)F)c2)CC1 | 1.1 | 1 | -14 | -1 | 1.1 | -8
Cn1cc(S(=O)(=O)N2CCOCC2)cc1C(=O)O | 0.99 | 1 | . | -4 | . | 1
Cc1ccc(SCc2nc3ccccc3[nH]2)cc1 | 1.1 | 0.98 | -4 | 2 | 1 | -8
O=C1S/C(=C\c2cccs2)C(=O)N1c1ccc(O)cc1 | 1.2 | 0.94 | . | 6 | . | -17
CCOC(=O)c1cccc(NC(=S)NCc2ccc(C)cc2)c1 | 1.2 | 2.4* | 7 | -143 | 0.9 | -17
S=C(Nc1ccc(Cl)c(Cl)c1)NC1CCN(Cc2ccccc2)CC1 | 1.2 | 2.2* | 5 | -115 | 0.9 | -17
CC(N=Cc1cc([N+](=O)[O-])ccc1O)c1ccccc1 (stereo unspecified) | 1.1 | 1 | 8 | -2 | 0.9 | -10
OCc1nc2ccccc2n1C/C=C/c1ccccc1 | 1.1 | 1 | -125 | -2 | 2.2* | -14
O=C(C1CCCO1)N1CCN(C(=S)Nc2ccc(Cl)cc2)CC1 (stereo unspecified) | 0.93 | 0.96 | -142 | 4 | 2.4* | 7
COC(=O)c1ccc(NC(=S)NCCC2=CCCCC2)cc1 | 1.2 | 2.5* | -6 | -147 | 1.1 | -18
COc1cccc(NC(=S)NC(=O)/C=C/c2ccco2)c1 | 1 | 0.8 | . | 20 | . | 0
O=C(CCc1ccc(Oc2cc([N+](=O)[O-])cc([N+](=O)[O-])c2)cc1)N1CCCCCC1 | 0.87 | 0.82 | -35 | 18 | 1.4 | 13
